Assay results taken from ChEMBL document CHEMBL1795219, “4-alkoxy-3-arylfuran-2(5H)-ones as inhibitors of tyrosyl-tRNA synthetase: synthesis, molecular docking and antibacterial evaluation” (Bioorg Med Chem, 2011).
pIC50: −log10 of the molar value. ≈ marks a conversion by molar mass, not a printed value.

Assays:
[1] = Inhibition of Staphylococcus aureus TyrRS expressed in Escherichia coli using L-[ring-3,5-3H] tyrosine preincubated for 10 mins by scintillation counting
Procedure, shortened: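 Aminoacylation assay with purified TyrRS (0.2 nM). Enzyme preincubated with a range of inhibitor concentrations for 10 min at room temperature, then prewarmed mix added at 37 °C. Final mix: 100 mM Tris/Cl pH 7.9, 50 mM KCl, 16 mM MgCl2, 5 mM ATP, 3 mM DTT, 4 mg/ml E. coli MRE600 tRNA, 10 uM tritiated L-tyrosine. Stopped at intervals in ice-cold 7% TCA, filtered, scintillation counted. Rate linear, under 50% tRNA acylation. IC50 is the concentration halving activity.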

Staphylococcus aureus = assay: Antibacterial activity against Staphylococcus aureus ATCC 25923 after 24 hrs by MTT colorimetric method; assay type: functional; details: ATCC 25923, 24 h
Candida albicans = assay: Antibacterial activity against Candida albicans ATCC 10231 after 48 hrs by MTT colorimetric method; assay type: functional; details: ATCC 10231, 48 h
Escherichia coli = assay: Antibacterial activity against Escherichia coli ATCC 35218 after 24 hrs by MTT colorimetric method; assay type: functional; details: ATCC 35218, 24 h
Bacillus subtilis = assay: Antibacterial activity against Bacillus subtilis ATCC 6633 after 24 hrs by MTT colorimetric method; assay type: functional; details: ATCC 6633, 24 h

Row | Compound | pIC50 [1] | MIC50 (Staphylococcus aureus) | MIC50 (Candida albicans) | MIC50 (Escherichia coli) | MIC50 (Bacillus subtilis)
1 | O=C1OCC(OCCN2CCCCC2)=C1c1ccc(F)c(F)c1 | < 4.00 | – | – | – | –
2 | COc1ccc(C2=C(OCCN3CCN(C)CC3)COC2=O)cc1OC | < 4.00 | – | – | – | –
3 | COc1cccc(C2=C(OCCN3CCOCC3)COC2=O)c1 | 4.43 | 40.8 µg/mL (≈ 128 µM) | > 50 µg/mL | > 50 µg/mL | > 50 µg/mL
4 | NC[C@H]1O[C@H](O[C@H]2[C@H](O)[C@@H](O[C@H]3O[C@H](CO)[C@@H](O)[C@H](N)[C@H]3O)[C@H](N)C[C@@H]2N)[C@H](O)[C@@H](O)[C@@H]1O [KANAMYCIN] | – | 1.2 µg/mL (≈ 2.48 µM) | – | – | 0.48 µg/mL (≈ 0.991 µM)
5 | O=C1OCC(OCCN2CCOCC2)=C1c1cccc(Cl)c1 | 4.69 | – | – | – | –
6 | CCCNCCOC1=C(c2ccccc2)C(=O)OC1 | 4.54 | 34.3 µg/mL (≈ 131 µM) | > 50 µg/mL | > 50 µg/mL | > 50 µg/mL
7 | COc1ccc(C2=C(OCCN3CCOCC3)COC2=O)cc1 | 4.48 | – | – | – | –
8 | O=C1OCC(OCCNCc2ccccc2)=C1c1ccccc1 | < 4.00 | – | – | – | –
9 | O=C1OCC(OCCN2CCOCC2)=C1c1cccc(Br)c1 | 4.61 | 25.5 µg/mL (≈ 69.3 µM) | > 50 µg/mL | > 50 µg/mL | > 50 µg/mL
10 | CN1CCN(CCOC2=C(c3ccc(Cl)c(Cl)c3)C(=O)OC2)CC1 | < 4.00 | – | – | – | –
11 | O=C1OCC(OCCN2CCOCC2)=C1c1cccc(O)c1 | 4.59 | 34.3 µg/mL (≈ 112 µM) | 47.2 µg/mL (≈ 155 µM) | > 50 µg/mL | 47.4 µg/mL (≈ 155 µM)
12 | O=C1OCC(OCCNC2CCCCC2)=C1c1ccccc1 | 4.06 | – | – | – | –
13 | O=C1OCC(OCCN2CCCC2)=C1c1ccccc1 | 4.45 | – | – | – | –
14 | CCCCNCCOC1=C(c2ccccc2)C(=O)OC1 | 4.14 | – | – | – | –
15 | O=C1OCC(OCCN2CCOCC2)=C1c1ccc(Br)cc1 | 5.62 | 3 µg/mL (≈ 8.15 µM) | 12.7 µg/mL (≈ 34.5 µM) | > 50 µg/mL | 15.8 µg/mL (≈ 42.9 µM)
16 | O=C1OCC(OCCN2CCCCC2)=C1c1ccccc1 | 4.27 | – | – | – | –
17 | O=C1OCC(OCCNNc2ccc([N+](=O)[O-])cc2)=C1c1ccccc1 | < 4.00 | – | – | – | –
18 | O=C1OCC(OCCN2CCOCC2)=C1c1ccc(Cl)cc1 | 6.21 | 1.3 µg/mL (≈ 4.02 µM) | 2.9 µg/mL (≈ 8.96 µM) | > 50 µg/mL | 8.6 µg/mL (≈ 26.6 µM)
19 | O=C1OCC(OCCN2CCOCC2)=C1c1ccc(O)cc1 | 7.00 | 0.23 µg/mL (≈ 0.753 µM) | 1.1 µg/mL (≈ 3.6 µM) | > 50 µg/mL | 2.1 µg/mL (≈ 6.88 µM)
20 | CC1(C)S[C@@H]2[C@H](NC(=O)Cc3ccccc3)C(=O)N2[C@H]1C(=O)O [PENICILLIN G] | – | – | – | 2.7 µg/mL (≈ 8.07 µM) | –
21 | CC(=O)N1CCN(c2ccc(OCC3COC(Cn4ccnc4)(c4ccc(Cl)cc4Cl)O3)cc2)CC1 (configuration not stated) [KETOCONAZOLE] | – | – | 3.8 µg/mL (≈ 7.15 µM) | – | –
22 | CN1CCN(CCOC2=C(c3ccccc3)C(=O)OC2)CC1 | 5.07 | 16.5 µg/mL (≈ 54.6 µM) | > 50 µg/mL | > 50 µg/mL | > 50 µg/mL
23 | COc1ccc(C2=C(OCCNC3CCCCC3)COC2=O)cc1OC | < 4.00 | – | – | – | –
24 | O=C1OCC(OCCN2CCOCC2)=C1c1ccccc1 | 5.21 | 10.4 µg/mL (≈ 35.9 µM) | 34.2 µg/mL (≈ 118 µM) | > 50 µg/mL | 47.4 µg/mL (≈ 164 µM)
25 | COc1ccc(C2=C(OCCN3CCCCC3)COC2=O)cc1OC | < 4.00 | – | – | – | –
